Data taken from ChEMBL document CHEMBL1148178, “Dicranin, an antimicrobial and 15-lipoxygenase inhibitor from the moss Dicranum scoparium” (1993).
The source made the active and inactive calls. No cut-off for these calls is given here.

Key:
[1] = test system: Bacillus subtilis; test: Antibacterial activity against Bacillus subtilis NCIB 3610 at 1000 ug/disk after 24 hrs by disk diffusion assay; type: functional; conditions: read-out: Diameter of inhibition zone
Procedure, shortened: (§1)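 Sterile 6 mm filter-paper disc bearing sample set in the centre of a Petri dish of 15 ml plate count agar. Overlaid with 3 ml soft nutrient agar (nutrient broth + 0.7% agar) seeded with 1% of a 16–18 h culture of the test strain. Read-out is the diameter of the growth-free zone around the disc.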

[2] = test system: Bacillus subtilis; test: Antibacterial activity against Bacillus subtilis NCIB 3610 at 10 ug/disk after 24 hrs by disk diffusion assay; type: functional; conditions: read-out: Diameter of inhibition zone; procedure, shortened: as §1
[3] = test system: Bacillus cereus; test: Antibacterial activity against Bacillus cereus NCIB 3329 at 50 ug/disk after 24 hrs by disk diffusion assay; type: functional; conditions: read-out: Diameter of inhibition zone; procedure, shortened: as §1
[4] = test system: Bacillus subtilis; test: Antibacterial activity against Bacillus subtilis NCIB 3610 at 250 ug/disk after 24 hrs by disk diffusion assay; type: functional; conditions: read-out: Diameter of inhibition zone; procedure, shortened: as §1
[5] = test system: Bacillus cereus; test: Bactericidal activity against Bacillus cereus NCIB 3329 at 150 ug/ml by liquid culture assay; type: functional, organism-based
Procedure, shortened: (§2)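 Wells hold brain heart infusion (200 µl) plus 50 µl inoculum at 10³–10⁵ cfu/ml, with dicranin added as the sodium salt in water (10–200 μg/ml tested). Cultures are incubated at the strain's optimal growth temperature. Duplicate 100 µl samples are taken at 0, 2, 4, 6, 8 and 24 h, diluted in tryptone salt to 10–500 bacteria/plate, plated on plate count agar, and colonies counted after 24 h.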

[6] = test system: Staphylococcus aureus; test: Antibacterial activity against Staphylococcus aureus T-AQ 49/YF29 at 50 ug/disk after 24 hrs by disk diffusion assay; type: functional; conditions: read-out: Diameter of inhibition zone; procedure, shortened: as §1
[7] = test system: Staphylococcus aureus; test: Antibacterial activity against Staphylococcus aureus T-AQ 49/YF29 at 250 ug/disk after 24 hrs by disk diffusion assay; type: functional; conditions: read-out: Diameter of inhibition zone; procedure, shortened: as §1
[8] = test system: Bacillus cereus; test: Antibacterial activity against Bacillus cereus NCIB 3329 at 10 ug/disk after 24 hrs by disk diffusion assay; type: functional; conditions: read-out: Diameter of inhibition zone; procedure, shortened: as §1
[9] = test system: Bacillus cereus; test: Bactericidal activity against Bacillus cereus NCIB 3329 at 10 ug/ml by liquid culture assay; type: functional, organism-based; procedure, shortened: as §2
[10] = test system: Geobacillus stearothermophilus; test: Bactericidal activity against sBacillus stearothermophilus NCA 1518 at 200 ug/ml by liquid culture assay; type: functional, organism-based; procedure, shortened: as §2
[11] = test system: Staphylococcus aureus; test: Antibacterial activity against Staphylococcus aureus T-AQ 49/YF29 at 25 ug/disk after 24 hrs by disk diffusion assay; type: functional; conditions: read-out: Diameter of inhibition zone; procedure, shortened: as §1
[12] = test system: Geobacillus stearothermophilus; test: Antibacterial activity against Bacillus stearothermophilus NCA 1518 at 500 ug/disk after 24 hrs by disk diffusion assay; type: functional; conditions: read-out: Diameter of inhibition zone; procedure, shortened: as §1
[13] = test system: Bacillus cereus; test: Antibacterial activity against Bacillus cereus NCIB 3329 at 1000 ug/disk after 24 hrs by disk diffusion assay; type: functional; conditions: read-out: Diameter of inhibition zone; procedure, shortened: as §1
[14] = test system: Geobacillus stearothermophilus; test: Antibacterial activity against Bacillus stearothermophilus NCA 1518 at 10 ug/disk after 24 hrs by disk diffusion assay; type: functional; conditions: read-out: Diameter of inhibition zone; procedure, shortened: as §1
[15] = test system: Pseudomonas putida; test: Antibacterial activity against Pseudomonas putida T-AQ 18/YF18 at 1 mg/disk after 24 hrs by disk diffusion assay; type: functional, organism-based; procedure, shortened: as §1
[16] = test system: Geobacillus stearothermophilus; test: Antibacterial activity against Bacillus stearothermophilus NCA 1518 at 125 ug/disk after 24 hrs by disk diffusion assay; type: functional; conditions: read-out: Diameter of inhibition zone; procedure, shortened: as §1
[17] = test system: Geobacillus stearothermophilus; test: Antibacterial activity against Bacillus stearothermophilus NCA 1518 at 100 ug/disk after 24 hrs by disk diffusion assay; type: functional; conditions: read-out: Diameter of inhibition zone; procedure, shortened: as §1
[18] = test system: Bacillus subtilis; test: Antibacterial activity against Bacillus subtilis NCIB 3610 at 75 ug/disk after 24 hrs by disk diffusion assay; type: functional; conditions: read-out: Diameter of inhibition zone; procedure, shortened: as §1
[19] = test system: Geobacillus stearothermophilus; test: Antibacterial activity against Bacillus stearothermophilus NCA 1518 at 50 ug/disk after 24 hrs by disk diffusion assay; type: functional; conditions: read-out: Diameter of inhibition zone; procedure, shortened: as §1
[20] = test system: Geobacillus stearothermophilus; test: Bactericidal activity against Bacillus stearothermophilus NCA 1518 at 50 to 150 ug/ml upto 4 hrs by liquid culture assay; type: functional, organism-based; procedure, shortened: as §2
[21] = test system: Bacillus cereus; test: Antibacterial activity against Bacillus cereus NCIB 3329 at 75 ug/disk after 24 hrs by disk diffusion assay; type: functional; conditions: read-out: Diameter of inhibition zone; procedure, shortened: as §1
[22] = test system: Enterococcus faecalis; test: Antibacterial activity against Streptococcus faecalis NCIB 775 at 50 ug/disk after 24 hrs by disk diffusion assay; type: functional; conditions: read-out: Diameter of inhibition zone
Procedure, shortened: (§3)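 Test material loaded onto 6 mm sterile filter-paper discs. Each disc sits at the centre of a plate of 15 ml plate count agar overlaid with 3 ml soft nutrient agar (nutrient broth + 0.7% agar) carrying 1% of a 16–18 h culture. Activity is read as the diameter of the no-growth zone around the disc.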

[23] = test system: Staphylococcus aureus; test: Antibacterial activity against Staphylococcus aureus T-AQ 49/YF29 at 125 ug/disk after 24 hrs by disk diffusion assay; type: functional; conditions: read-out: Diameter of inhibition zone; procedure, shortened: as §1
[24] = test system: Enterococcus faecalis; test: Antibacterial activity against Streptococcus faecalis NCIB 775 at 75 ug/disk after 24 hrs by disk diffusion assay; type: functional; conditions: read-out: Diameter of inhibition zone; procedure, shortened: as §3
[25] = test system: Staphylococcus aureus; test: Antibacterial activity against Staphylococcus aureus T-AQ 49/YF29 at 500 ug/disk after 24 hrs by disk diffusion assay; type: functional; conditions: read-out: Diameter of inhibition zone; procedure, shortened: as §1
[26] = test system: Enterococcus faecalis; test: Antibacterial activity against Streptococcus faecalis NCIB 775 at 10 ug/disk after 24 hrs by disk diffusion assay; type: functional; conditions: read-out: Diameter of inhibition zone; procedure, shortened: as §1

`CC/C=C\C/C=C\C/C=C\CC#CCCCCC(=O)O` [DICRANIN] showed a zone of inhibition at 1000 µg/disc [1] of 20 mm, a zone of inhibition at 10 µg/disc [2] of 0 mm and a zone of inhibition at 50 µg/disc [3] of 10 mm. The zone of inhibition at 250 µg/disc [4] was 16 mm, the Activity [5] was “Active” and the zone of inhibition at 50 µg/disc [6] was 11 mm. For the same compound, the zone of inhibition at 250 µg/disc [7] was 21 mm, the zone of inhibition at 10 µg/disc [8] was 0 mm and the Activity [9] was “inactive”. For the same compound, the Activity [10] was “Active”, the zone of inhibition at 25 µg/disc [11] was 0 mm and the zone of inhibition at 500 µg/disc [12] was 32 mm. For the same compound, the zone of inhibition at 1000 µg/disc [13] was 25 mm, the zone of inhibition at 10 µg/disc [14] was 0 mm and the Activity [15] was “inactive”. It also gave a zone of inhibition at 125 µg/disc [16] of 17 mm, a zone of inhibition at 100 µg/disc [17] of 16 mm and a zone of inhibition at 75 µg/disc [18] of 13 mm. The zone of inhibition at 50 µg/disc [19] was 11 mm, the Activity [20] was “Active” and the zone of inhibition at 75 µg/disc [21] was 11 mm. The zone of inhibition at 50 µg/disc [22] was 12 mm, the zone of inhibition at 125 µg/disc [23] was 17 mm and the zone of inhibition at 75 µg/disc [24] was 13 mm. For the same compound, the zone of inhibition at 500 µg/disc [25] was 22 mm and the zone of inhibition at 10 µg/disc [26] was 6 mm.
